Screens as filed in PubChem BioAssay.
SIRT5 block: SIRT5 desuccinylase inhibitors, primary screen, biochemical, fluorescence imaging, single point, set 5 | inhibition, % at 15 µM | actives 1.1% (n = 330,000) | AID 652115, 2013 | Purified SirT5, succinyl-peptide AMC, trypsin-coupled fluorescence | NAD-dependent protein deacylase sirtuin-5, mitochondrial (Homo sapiens), Q9NXA8; in the data active means inhibition above about 15%; inconclusive means no clear call, values can overlap the other calls
E-selectin induc: E-selectin induction in HUVECs, primary screen, imaging, HUVEC, immunofluorescence imaging, single point | activation, % at 7.58 µM | normalized: neutral wells 0, TNF-alpha wells 100 | P16581 | actives 0.37% (n = 260,000);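 active means mean E-selectin-positive cell signal at least 10% of the positive control, reached in at least 60% of replicates, without over 20% cell loss; inconclusive means no rule given, readout overlaps actives, possibly toxicity-flagged; inactive means the rest, including those meeting only one limit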
Target sequence (P16581 whole entry, looked up): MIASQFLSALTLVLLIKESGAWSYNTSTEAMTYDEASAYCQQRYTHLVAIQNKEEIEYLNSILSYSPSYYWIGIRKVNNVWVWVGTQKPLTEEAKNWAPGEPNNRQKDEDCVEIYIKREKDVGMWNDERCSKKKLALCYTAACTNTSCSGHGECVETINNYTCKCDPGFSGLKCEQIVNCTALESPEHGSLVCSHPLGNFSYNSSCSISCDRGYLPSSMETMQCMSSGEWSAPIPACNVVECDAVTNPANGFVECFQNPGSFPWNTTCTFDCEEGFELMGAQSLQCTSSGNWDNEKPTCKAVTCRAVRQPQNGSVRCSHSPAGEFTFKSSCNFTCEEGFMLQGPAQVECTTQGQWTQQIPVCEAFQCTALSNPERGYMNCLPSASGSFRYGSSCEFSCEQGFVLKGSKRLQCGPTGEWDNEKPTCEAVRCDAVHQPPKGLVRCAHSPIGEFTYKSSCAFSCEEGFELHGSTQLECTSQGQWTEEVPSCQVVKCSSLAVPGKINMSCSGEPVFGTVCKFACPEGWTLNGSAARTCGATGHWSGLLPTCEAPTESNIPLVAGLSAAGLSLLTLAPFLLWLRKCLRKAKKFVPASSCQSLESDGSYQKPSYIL
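material = human umbilical vein endothelial cells (HUVEC), E-selectin induction | quantity = 3,000 cells/well | medium = EGM-2 growth medium on 0.1% gelatin-coated wells | technique = immunofluorescence imaging | read-out basis = % PE-positive cells | control set = TNF-alpha positive control, DMSO neutral control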
DENV2 CPE rescue: inhibitors of DENV2 cytopathic effect, primary screen, cell-based, plate reader, single concentration. DENV2-infected cells, cytopathic effect rescue. CPE inhibition, % at 9.99 µM. AID 651640, 2012. actives 1.7% (n = 350,000); in the data active means CPE inhibition above about 20%, passing the limit was not always enough; inconclusive means no clear call, values can overlap the other calls; tested in BHK-21 cells;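 further: 0% = median of neutral control wells and 100% = median of positive control wells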
PglD DTNB: C. jejuni PglD acetyltransferase inhibitors, primary screen, biochemical, DTNB colorimetric, single point. UDP-N-acetylbacillosamine N-acetyltransferase PglD (Campylobacter jejuni). purified PglD enzyme, DTNB colorimetric CoA detection. inhibition, % at 12.5 µM. actives 0.098% (n = 360,000); in the data active means inhibition above about 16%, passing the limit was not always enough; inconclusive means no clear call, values can overlap the other calls
ERAP1 inh: human ERAP1 aminopeptidase inhibitors, primary screen, biochemical, single point, plate reader; Endoplasmic reticulum aminopeptidase 1 (Homo sapiens), Q9NZ08; recombinant ERAP1, Leu-AMC fluorescence, 60 min; inhibition, % at 10.7 µM; actives 0.15% (n = 340,000);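 active means mean replicate inhibition of at least 30%, or all replicates individually reaching that 30% level; inactive means mean below 30% and not every replicate reaching it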;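 further: 0% = neutral control wells and 100% = L-leucinethiol positive control wells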
* hit, by the source's call; ? = inconclusive; . = no result given; ! = not confirmed by another sample. Sampled rows, rich in hits. Any-hit rate of the full collection: about 2.5%.

SMILES | SIRT5 block | E-selectin induc | DENV2 CPE rescue | PglD DTNB | ERAP1 inh
O=C(NCC(c1ccco1)N1CCN(c2ccccc2)CC1)C1CCCCC1 (stereo unspecified) | -2 | 0 | 72* | 3 | 0
COc1c(Cl)cc(Br)c(OC)c1C(=O)NC(=O)Nc1nc(C)cc(C)n1 | -2 | -4 | 32* | . | 3
Cc1ccc(NC(=S)N2CCC(NC(=O)C3CCCCC3)CC2)cc1C | -2 | . | 8 | . | -1
O=C(Cc1ccncc1)NCC[C@@H]1CC[C@H](NC(=O)Nc2cccc(F)c2)[C@@H](CO)O1 | 2 | 0 | 3 | 2 | 1
CS(=O)(=O)Nc1ccc2c(c1)[C@H]1C[C@H](CC(=O)O)O[C@@H](CO)[C@H]1O2 | -4 | 1 | 25* | . | 0
COCC(=O)Nc1ccc2c(c1)C(=O)N(C)[C@H]1CC[C@@H](CC(=O)O)O[C@H]1CO2 | . | 0 | -15 | 1 | .
C[C@@H]1CN([C@@H](C)CO)S(=O)(=O)c2ccc(C#Cc3ccc(F)cc3)cc2O[C@@H]1CN(C)S(C)(=O)=O | 6 | 1 | -1 | -1 | 0
O=C(Cc1ccccc1)NCC(=O)N1CCN(Cc2cccc(Cl)c2)CC1 | -1 | -1 | -9 | 1 | -4
Cc1cccc(-c2ccc(C3[C@@H]4CN(C(=O)Cc5ccncc5)C[C@H]3N4)cc2)c1 (stereo partly specified) | -2 | 0 | -5 | . | 0
CCn1c(SCC(=O)N2CCCCCC2)nc2c([nH]c3ccccc32)c1=O | -9 | 0 | 63* | -4 | 2
O=C(Nc1ccccc1O)C1=C[C@H](c2coc3ccccc3c2=O)C[C@H](OCCCCO)O1 | 0 | . | 7 | 7 | 3
Cc1ccc(/C=C\c2nccc3c2[nH]c2ccccc23)cc1 | -3 | 18 | . | -9 | -4
O=C(c1ccccc1)N1CC[C@@H]2[C@@H](CO)Nc3ccc(C#Cc4cccc(F)c4)cc3[C@@H]21 | . | -1 | 23* | -2 | .
COc1ccc(S(=O)(=O)N2CCCCN3[C@H](CO)[C@@H](c4ccc(C#CC5CC5)cc4)[C@@H]3C2)cc1 | 20* | 0 | 8 | 0 | -2
O=C(NCc1ccco1)C1CCCN(c2ncnc3c2nc2n3CCCCC2)C1 (stereo unspecified) | -7 | . | 25* | 2 | 1
COC(=O)C[C@H]1C[C@H]2c3cc(NC(=O)Cc4ccncc4)ccc3O[C@H]2[C@H](CO)O1 | 0 | -1 | 10 | 0 | -1
COc1cc2c(cc1OC)C(C)N(C(=O)c1sccc1C)CC2 (stereo unspecified) | 5 | . | -2 | -3 | -1
COc1ccc(/C=N/NC(=O)c2nc(-c3ccccc3)n(-c3ccccc3)n2)cc1OC | . | . | 38* | 1 | 2
CN1C(=O)c2cc(NC(=O)c3cccc(F)c3)ccc2OC[C@@H]2O[C@@H](CC(=O)NCc3ccccc3)CC[C@@H]21 | . | 0 | -3 | -27 | .
COc1ccc(NC(=O)Nc2ccc3c(c2)C(=O)N([C@H](C)CO)C[C@H](C)[C@@H](CN(C)C(=O)C2CCCCC2)OCCCC[C@@H](C)O3)cc1 | 0 | 0 | 32* | 3 | 1
C[C@@H]1CN([C@H](C)CO)C(=O)c2cc(NC(=O)NC3CCCCC3)ccc2O[C@H]1CN(C)CC1CCCCC1 | 0 | . | -17 | -2 | 2
COc1ccc2c3c([nH]c2c1)[C@@H](CO)N(Cc1cccc(Cl)c1)CC31CCN(C(C)=O)CC1 | . | 0 | 30* | . | .
Cc1nnc(NC(=O)CSc2ccc3nnc(-c4ccccn4)n3n2)s1 | -5 | . | . | . | -1
C[C@@H]1CN([C@H](C)CO)S(=O)(=O)c2ccc(C#C[C@@H](C)O)cc2O[C@H]1CN(C)Cc1ccc(-c2ccccc2)cc1 | 30* | 0 | 0 | -4 | -1
C[C@@H]1CN([C@H](C)CO)C(=O)CCCn2nncc2CO[C@H]1CN(C)C(=O)Nc1ccc(C(C)(C)C)cc1 | -1 | 0 | -1 | -2 | 0
SMILES | SIRT5 block | E-selectin induc | DENV2 CPE rescue | PglD DTNB | ERAP1 inh
O=C(NCc1ccccc1Cl)c1cc(=O)[nH]c2ccccc12 | 0 | . | -1 | 7 | 48*
CCOc1ccccc1NC(=O)Nc1ccncc1 | 0 | 0 | 16 | 5 | -4
CC1(C)CC(=O)N(CC(=O)O)c2ccccc2S1(=O)=O | . | . | 34* | 1 | -1
CO[C@H]1CN(C)C(=O)c2cc(NS(=O)(=O)c3ccccc3)ccc2OC[C@H](C)N(C)C[C@H]1C | 1 | 0 | 27* | 10 | 0
Cc1ccc(S(=O)(=O)Nc2ccc3c(c2)C(=O)N([C@H](C)CO)C[C@@H](C)[C@@H](CN(C)C(=O)c2ccccc2)OCCCC[C@@H](C)O3)cc1 | 0 | . | ? | -3 | 0
C[C@@H]1CN([C@H](C)CO)S(=O)(=O)c2ccc(C3=CCCCC3)cc2O[C@H]1CN(C)S(=O)(=O)c1ccc(F)cc1 | 30* | 0 | 4 | 0 | 0
CC(C)(C)c1cc(C(=S)N2CCCC2)cc(C(C)(C)C)c1O | 1 | . | -4 | -8 | 1
C[C@H]1CN([C@@H](C)CO)C(=O)c2cc(NS(=O)(=O)c3ccccc3)ccc2O[C@H]1CN(C)Cc1ccc(Oc2ccccc2)cc1 | 2 | 0 | 35* | 1 | -1
CCCn1c(=O)c(Cc2ccccc2)c(O)c2ccccc21 | . | . | . | -3 | .
COc1ccc(NC(=O)Nc2cccc3c2O[C@H](CN(C)Cc2ccncc2)[C@@H](C)CN([C@H](C)CO)C3=O)cc1 | -5 | . | ? | -2 | -1
CC(C)=NNC(=O)CN1C(=O)NC2NC(=O)NC21 (stereo unspecified) | 2 | . | 34* | 0 | -2
COc1ccc(C#Cc2ccc3c(c2)[C@@H]2[C@@H](CCN2C(=O)C2CCC2)[C@H](CO)N3)cc1 | 17* | 0 | -7 | . | 1
C=CCN=C1NC(c2ccccc2)C(C(=O)OC)=C(C)N1Cc1cccc(C(F)(F)F)c1 (stereo unspecified) | . | 1 | -4 | . | -2
